From ChEMBL document CHEMBL1949635, “Discovery of AMG 853, a CRTH2 and DP Dual Antagonist” (ACS Med Chem Lett, 2011)
Active and inactive are the calls of the source. No cut-off for these calls is given here.

What was measured:
[1] = molecular target: T1, Prostaglandin D2 receptor 2 (Homo sapiens, UniProt Q9Y5Y4); assay: Displacement of [3H]-PGD2 from human CRTH2 receptor expressed in human HEK293 cells by scintillation counter in presence of 0.5% bovine serum albumin; assay type: cell-based
T1 sequence (Q9Y5Y4 whole entry): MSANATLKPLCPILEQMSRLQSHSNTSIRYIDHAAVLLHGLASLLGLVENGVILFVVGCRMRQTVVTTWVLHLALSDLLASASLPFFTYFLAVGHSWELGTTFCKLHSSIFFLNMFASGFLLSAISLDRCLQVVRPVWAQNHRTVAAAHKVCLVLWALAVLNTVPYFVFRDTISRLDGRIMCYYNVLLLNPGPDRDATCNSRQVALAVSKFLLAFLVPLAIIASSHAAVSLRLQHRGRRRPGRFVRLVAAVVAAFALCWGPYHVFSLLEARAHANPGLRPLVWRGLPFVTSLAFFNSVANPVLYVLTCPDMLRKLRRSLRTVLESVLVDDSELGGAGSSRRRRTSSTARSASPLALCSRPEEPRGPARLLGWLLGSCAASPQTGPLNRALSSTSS

[2] = molecular target: T1, Prostaglandin D2 receptor 2; assay: Displacement of [3H]-PGD2 from human CRTH2 receptor expressed in human HEK293 cells by scintillation counter in presence of 50% human plasma; assay type: cell-based
[3] = molecular target: T2, Prostaglandin D2 receptor (Homo sapiens, UniProt Q13258); assay: Displacement of [3H]-PGD2 from human Prostanoid DP receptor expressed in human HEK293 cells by scintillation counter in presence of 0.5% bovine serum albumin; assay type: cell-based
T2 sequence (Q13258 whole entry): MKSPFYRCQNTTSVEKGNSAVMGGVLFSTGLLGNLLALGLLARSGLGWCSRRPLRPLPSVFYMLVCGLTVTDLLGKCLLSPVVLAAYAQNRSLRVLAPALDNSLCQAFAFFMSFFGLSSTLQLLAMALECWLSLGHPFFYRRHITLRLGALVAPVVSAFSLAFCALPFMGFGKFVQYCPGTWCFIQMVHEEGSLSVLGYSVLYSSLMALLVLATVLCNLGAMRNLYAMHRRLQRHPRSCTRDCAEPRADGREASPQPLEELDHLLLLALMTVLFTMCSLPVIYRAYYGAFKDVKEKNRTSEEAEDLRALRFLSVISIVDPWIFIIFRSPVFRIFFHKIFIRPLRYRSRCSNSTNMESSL
How it was run: (§1)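 [3H]-PGD2 incubated with HEK-293 cells stably expressing human DP, with increasing compound concentrations; binding buffer held 0.5% BSA or 50% human plasma. Means of three experiments, standard deviation ±30%.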

[4] = molecular target: T2, Prostaglandin D2 receptor; assay: Displacement of [3H]-PGD2 from human Prostanoid DP receptor expressed in human HEK293 cells by scintillation counter in presence of 50% human plasma; assay type: cell-based; how it was run: as §1
Cavia porcellus [5] = assay: Inhibition of PGD2-induced airway constriction in guinea pig model at 0.1 to 10 mg/kg, sc administered 4 hrs prior to aerosolized PGD2 challenge; assay type: functional, organism-based
How it was run: (§2)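 Guinea pigs dosed sc 4 h before exposure to aerosolized PGD2 (0.6 mg/mL). Airway resistance recorded as Penh (enhanced pause) in response to the challenge. n = 4 animals per group.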

[6] = Plasma concentration in guinea pig at 10 mg/kg, sc after 4 hrs; assay type: ADME, organism-based, Cavia porcellus; set-up: dose 10 mg/kg, route subcutaneous
How it was run: (§3)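 Guinea pig plasma drug levels taken 4 h after sc dosing, in the PGD2 aerosol airway-constriction study; n = 4 animals per group.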

[7] = Plasma concentration in guinea pig at 3 mg/kg, sc after 4 hrs; assay type: ADME, organism-based, Cavia porcellus; set-up: dose 3 mg/kg, route subcutaneous; how it was run: as §3
[8] = Plasma concentration in guinea pig at 1 mg/kg, sc after 4 hrs; assay type: ADME, organism-based, Cavia porcellus; set-up: dose 1 mg/kg, route subcutaneous; how it was run: as §3
[9] = Plasma concentration in guinea pig at 0.3 mg/kg, sc after 4 hrs; assay type: ADME, organism-based, Cavia porcellus; set-up: dose 0.3 mg/kg, route subcutaneous; how it was run: as §3
[10] = Plasma concentration in guinea pig at 0.1 mg/kg, sc after 4 hrs; assay type: ADME, organism-based, Cavia porcellus; set-up: dose 0.1 mg/kg, route subcutaneous; how it was run: as §3
[11] = Antagonist activity at guinea pig Prostanoid DP receptor in whole blood by cAMP assay; assay type: functional; settings: Cavia porcellus
[12] = Inhibition of CYP450; assay type: ADME
[13] = Clearance in rat at 0.5 mg/kg, iv; assay type: ADME, organism-based; set-up: dose 0.5 mg/kg, route intravenous; settings: in vivo
[14] = Clearance in dog at 0.5 mg/kg, iv; assay type: ADME, organism-based, Canis lupus familiaris; set-up: dose 0.5 mg/kg, route intravenous; settings: in vivo
[15] = Clearance in cynomolgus monkey at 0.5 mg/kg, iv; assay type: ADME, organism-based, Macaca fascicularis; set-up: dose 0.5 mg/kg, route intravenous; settings: in vivo
[16] = Mean residence time in rat; assay type: ADME, organism-based; settings: in vivo
[17] = Mean residence time in dog; assay type: ADME, organism-based, Canis lupus familiaris; settings: in vivo
[18] = Mean residence time in cynomolgus monkey; assay type: ADME, organism-based, Macaca fascicularis; settings: in vivo
[19] = Volume of distribution at steady state in rat; assay type: ADME, organism-based; settings: in vivo, read-out: Vdss
[20] = Volume of distribution at steady state in dog; assay type: ADME, organism-based, Canis lupus familiaris; settings: in vivo, read-out: Vdss
[21] = Volume of distribution at steady state in cynomolgus monkey; assay type: ADME, organism-based, Macaca fascicularis; settings: in vivo, read-out: Vdss
[22] = Oral bioavailability in rat at 2 mg/kg; assay type: ADME, organism-based; settings: in vivo
[23] = Oral bioavailability in dog at 2 mg/kg; assay type: ADME, organism-based, Canis lupus familiaris; settings: in vivo
[24] = Oral bioavailability in cynomolgus monkey at 2 mg/kg; assay type: ADME, organism-based, Macaca fascicularis; settings: in vivo
Cavia porcellus [25] = assay: Inhibition of PGD2-induced airway constriction in guinea pig model at 0.3 to 10 mg/kg, sc administered 4 hrs prior to aerosolized PGD2 challenge; assay type: functional, organism-based; how it was run: as §2

| SMILES | IC50 [1] [nM] | IC50 [2] [nM] | IC50 [3] [nM] | IC50 [4] [nM] | other results |
| --- | --- | --- | --- | --- | --- |
| CC(C)(C)NC(=O)c1ccc(Oc2ccc(CC(=O)O)cc2Cl)c(NS(=O)(=O)c2ccc(Cl)cc2)c1 | 9 | 15 | 46 | 450 | – |
| CCCCNC(=O)c1ccc(Oc2ccc(CC(=O)O)cc2F)c(NS(=O)(=O)c2ccc(Cl)cc2Cl)c1 | 7 | 110 | 30 | 440 | – |
| CCCCNC(=O)c1ccc(Oc2cc(F)c(CC(=O)O)cc2F)c(NS(=O)(=O)c2ccc(Cl)cc2Cl)c1 | – | – | 7 | 600 | – |
| COc1cc(CC(=O)O)ccc1Oc1ccc(C(=O)NC2CC2)cc1NS(=O)(=O)c1ccc(Cl)cc1Cl | – | – | – | 1030 | – |
| CCCCNC(=O)c1ccc(Oc2ccc(CC(=O)O)cc2OC)c(NS(=O)(=O)c2ccc(C(F)(F)F)cc2Cl)c1 | – | – | 21 | 190 | – |
| CCCCNC(=O)c1ccc(Oc2ccc(CC(=O)O)cc2OC)c(NS(=O)(=O)c2cc(Cl)ccc2Cl)c1 | – | – | 50 | 3640 | – |
| CCCCNC(=O)c1ccc(Oc2ccc(CC(=O)O)cc2OC)c(NS(=O)(=O)c2c(Cl)cccc2Cl)c1 | – | – | > 10000 | – | – |
| CCCCNC(=O)c1ccc(Oc2ccc(CC(=O)O)cc2C)c(NS(=O)(=O)c2ccc(Cl)cc2Cl)c1 | 3 | 26 | 6 | 230 | – |
| CCCCNC(=O)c1ccc(Oc2ccc(CC(=O)O)cc2OC)c(NS(=O)(=O)c2cc(Cl)cc(Cl)c2)c1 | – | – | 930 | > 10000 | – |
| O=C(O)Cc1ccc(Oc2ccc(C(=O)NC3CCC3)cc2NS(=O)(=O)c2ccc(Cl)cc2)c(Cl)c1 | 6 | 12 | 16 | 85 | – |
| O=C(O)Cc1ccc(Oc2ccc(C(=O)NC3CC3)cc2NS(=O)(=O)c2ccc(Cl)cc2Cl)c(Cl)c1 | 7 | 25 | 14 | 220 | – |
| CC(C)(C)NC(=O)c1ccc(Oc2ccc(CC(=O)O)cc2Cl)c(NS(=O)(=O)c2ccc(Cl)cc2Cl)c1 | 5 | 12 | 15 | 230 | – |
| CCCCNC(=O)c1ccc(Oc2ccc(CC(=O)O)cc2OC)c(NS(=O)(=O)c2cccc(Cl)c2Cl)c1 | – | – | 520 | 2340 | – |
| CCCCNC(=O)c1ccc(Oc2ccc(CC(=O)O)cc2OC)c(NS(=O)(=O)c2ccc(Cl)cc2Cl)c1 | – | – | – | – | inhibition (Cavia porcellus [25]): Active; concentration at 4 h [6]: 939 nM; concentration at 4 h [7]: 688 nM; concentration at 4 h [8]: 152 nM; concentration at 4 h [9]: 117 nM; Kb [11]: 82 nM |
| CCCCNC(=O)c1ccc(Oc2ccc(CC(=O)O)cc2Cl)c(NS(=O)(=O)c2ccc(Cl)cc2Cl)c1 | 6 | 90 | 8 | 1330 | – |
| CCCCNC(=O)c1ccc(Oc2ccc(CC(=O)O)cc2C#N)c(NS(=O)(=O)c2ccc(Cl)cc2Cl)c1 | 18 | 210 | 310 | – | – |
| CCCCNC(=O)c1ccc(Oc2ccc(CC(=O)O)cc2OC)c(NS(=O)(=O)c2ccc(Cl)c(Cl)c2)c1 | – | – | 21 | 120 | – |

Continued, in another order:

| IC50 [1] [nM] | IC50 [2] [nM] | IC50 [3] [nM] | IC50 [4] [nM] | SMILES | other results |
| --- | --- | --- | --- | --- | --- |
| 4 | 13 | 13 | 45 | COc1cc(CC(=O)O)ccc1Oc1ccc(C(=O)NC2CCC2)cc1NS(=O)(=O)c1ccc(C(F)(F)F)cc1Cl | – |
| – | – | 4 | 35 | CC(C)(C)NC(=O)c1ccc(Oc2cc(F)c(CC(=O)O)cc2Cl)c(NS(=O)(=O)c2ccc(C3CC3)cc2Cl)c1 [VIDUPIPRANT] | inhibition (Cavia porcellus [5]): Active; concentration at 4 h [6]: 1400 nM; concentration at 4 h [7]: 222 nM; concentration at 4 h [8]: 77 nM; concentration at 4 h [9]: 40 nM; concentration at 4 h [10]: 32 nM; Kb [11]: 5 nM; inhibition (INH) [12]: Not Active; clearance [13]: 3.17 mL/min/kg; clearance [14]: 15 mL/min/kg; clearance [15]: 16 mL/min/kg; MRT [16]: 3.9 h; MRT [17]: 3 h; MRT [18]: 1 h; Vd [19]: 0.71 L/kg; Vd [20]: 2.72 L/kg; Vd [21]: 0.97 L/kg; bioavailability [22]: 87%; bioavailability [23]: 100%; bioavailability [24]: 79% |
| 5 | 8 | 10 | 19 | O=C(O)Cc1cc(Cl)c(Oc2ccc(C(=O)NC3CCC3)cc2NS(=O)(=O)c2ccc(OC(F)(F)F)cc2Cl)cc1F | – |
| 25 | 53 | 20 | 42 | O=C(O)Cc1cc(F)c(Oc2ccc(C(=O)NC3CCC3)cc2NS(=O)(=O)c2ccc(OC(F)(F)F)cc2Cl)cc1F | – |
| 13 | 41 | 9 | 22 | O=C(O)Cc1cc(F)c(Oc2ccc(C(=O)NC3CCC3)cc2NS(=O)(=O)c2ccc(C(F)(F)F)cc2Cl)cc1F | – |
| 5 | 19 | 9 | 210 | O=C(O)Cc1ccc(Oc2ccc(C(=O)NC3CCC3)cc2NS(=O)(=O)c2ccc(Cl)cc2Cl)c(Cl)c1 | – |
| 9 | 19 | 14 | – | CC(C)(C)NC(=O)c1ccc(Oc2cc(F)c(CC(=O)O)cc2Cl)c(NS(=O)(=O)c2ccc(OC(F)(F)F)cc2Cl)c1 | – |
